High-throughput results as filed in PubChem.
The full list was thinned out, with hits kept by preference.
ROMK mod – human ROMK K+ channel modulation, primary screen | P48048 | Tet-inducible ROMK, thallium flux fluorescence; actives lie on both sides | B-score at 10 µM | hit rate 2% among 130,000;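 active means signal ratio slope over the read window, or its plate-corrected B-score, at least 3 SD from the plate mean, either direction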;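 further: B-score of the F/F0 ratio slope over 7 to 12 s after thallium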
Target sequence (P48048 whole entry, looked up): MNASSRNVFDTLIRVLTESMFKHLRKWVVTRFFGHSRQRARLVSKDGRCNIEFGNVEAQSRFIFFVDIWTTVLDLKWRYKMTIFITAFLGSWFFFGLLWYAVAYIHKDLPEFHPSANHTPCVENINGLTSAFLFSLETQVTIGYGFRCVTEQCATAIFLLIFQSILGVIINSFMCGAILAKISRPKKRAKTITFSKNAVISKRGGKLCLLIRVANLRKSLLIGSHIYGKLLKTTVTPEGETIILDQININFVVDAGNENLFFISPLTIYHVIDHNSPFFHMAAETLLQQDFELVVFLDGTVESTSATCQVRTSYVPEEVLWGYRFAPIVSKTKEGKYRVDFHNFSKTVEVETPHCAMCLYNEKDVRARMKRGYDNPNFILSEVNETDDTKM
Pf gamet viab – P. falciparum stage V gametocyte viability inhibition | P. falciparum stage V gametocytes, ATP luminescence, 24 h | inhibition, % at 10.9 µM | hit rate 0.065% among 150,000;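 active means inhibition above the mean plus 3 SD of compounds within the control limits, set per campaign, cut at about 38% in these data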
Biofilm kill mix – mixture kills Candida albicans biofilm cells; C. albicans biofilm persisters + clotrimazole, fluorescence viability; primary screen in compound mixtures of four per well; inhibition, % at 7.6 µM; hit rate 0.02% among 120,000; AID 1242;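 active means inhibition above 30.3% in the primary screen of four-compound pools, then above 30% when the compound was retested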;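 further: compounds exposed to preformed 24 h biofilms for 48 h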
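Incubation: 24 h biofilm formation, then 48 h compound exposure, 37 °C | Material: C. albicans biofilms | Buffer or medium: RPMI/MOPS medium, pH 7.0 | Measured by: 2-h Alamar Blue fluorescence, 535/590 nm excitation/emission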
Large screens that a line does not name were inactive.

S=c1[nH]nc(-c2ccncc2)n1/N=C/c1cccc(Cl)c1	none
Cc1nn(-c2nc3ccccc3[nH]2)c(=O)c2ccccc12	Pf gamet viab 61.1
CC[n+]1ccc(/C=C/c2ccc(N(C)C)cc2)c2ccccc21	Biofilm kill mix 35
Cc1cc(C(=O)Nc2sc3c(c2C#N)CCCC3)no1	ROMK mod 3.6 (no result: Pf gamet viab, Biofilm kill mix)
COc1ccc(N/N=C(\C=N\O)C(=O)c2ccc(OC)cc2)cc1	none (no result: Biofilm kill mix)
Cc1c(Cc2ccccc2)c(=O)n2c([nH]c3ccccc32)c1C#N	none (no result: ROMK mod)
CCOC(=O)c1cc2c(=O)n3cccc(C)c3nc2n(CCc2ccccc2)c1=N	none (no result: Pf gamet viab, Biofilm kill mix)
CNC(=S)Nc1sc2c(c1C(=O)OC)CCC2	ROMK mod 6.27
O/N=C(/CN(O)/C=C1/C=CC=N1)c1cccs1	ROMK mod -4.99 (no result: Pf gamet viab, Biofilm kill mix)
CCOC(=O)c1cnc2c(ccc3ccccc32)c1N	none (no result: ROMK mod, Biofilm kill mix)
CCOC(=O)N1CCC(NC(=O)c2ccc3c(Cl)c4c(nc3c2)CCCC4)CC1	ROMK mod -2.5 (no result: Pf gamet viab)
CCCOc1ccccc1C1CC(=O)NC2=C1C(=O)CCC2 (stereo not drawn)	none (no result: ROMK mod, Biofilm kill mix)
N#CC1=C(N)C(C#N)(C#N)[C@H](c2ccncc2)[C@H]2CN(C(=O)OCc3ccccc3)CC=C12	none (no result: Pf gamet viab, Biofilm kill mix)
C/C(=N\NC(=O)c1c(Cl)c(C)nn1C)c1ccc(NC(=O)COc2ccc(Cl)cc2C)cc1	none (no result: ROMK mod, Biofilm kill mix)
Cc1ccc(Cl)cc1NC(=S)NCCCSC1CCCCC1	none
Cc1nc2ccccc2n1CC(O)COc1ccc(Br)cc1 (stereo not drawn)	none (no result: ROMK mod)
CC(C)NC(=O)c1ccccc1NC(=O)Cc1ccc([N+](=O)[O-])cc1	none
CC1Cc2ccccc2N1C(=S)NC(=O)c1ccco1 (stereo not drawn)	none
Cc1cc([N+](=O)[O-])nn1CC(=O)NCc1ccco1	none
Clc1ccc(-c2nn3c(-c4ccccc4)nnc3s2)cc1	none (no result: ROMK mod, Biofilm kill mix)
CN(CC(=O)Nc1ccc(Cl)c(C(F)(F)F)c1)C(=O)/C=C/c1ccco1	Pf gamet viab 57
Cc1cc(C(=O)Nc2sc3c(c2C#N)CCC3)no1	none (no result: Pf gamet viab, Biofilm kill mix)
O=C(NC1CC1)c1ccc2c(Cl)c3c(nc2c1)CCCC3	none (no result: ROMK mod)
O=c1c(Cl)c(N2CCOCC2)cnn1-c1nc2ccccc2[nH]1	none (no result: Pf gamet viab)
COCCCn1c(=S)[nH]c2c(sc3ccccc32)c1=O	ROMK mod 5.3
CCOC(=O)C1CCCN(CC(=O)Nc2cccc(C(C)=O)c2)C1 (stereo not drawn)	none (no result: Pf gamet viab)
N/N=C/C(=N\Nc1ccc(Cl)cc1)C(=O)c1ccncc1	Pf gamet viab 45 (no result: ROMK mod)
Cc1cc(NC(=O)CSc2nc3sc(C)c(C)c3c(=O)n2C2CCCC2)no1	none (no result: ROMK mod, Biofilm kill mix)
COC(=O)c1cc(NC(=O)c2ccccc2)c(=O)oc1/C=C/Nc1ccc(Oc2ccccc2)cc1	ROMK mod -4.5
Cc1ccc(NC(=O)c2cccs2)cc1	none (no result: ROMK mod, Biofilm kill mix)
CC1=Nc2ccccc2/C1=C/c1sc(=S)n(-c2cccc(C(=O)O)c2)c1O	ROMK mod -4.6
O=C1OCC2OC(O)C(O)C(O)C2OC(=O)c2cc(O)c(O)c(O)c2-c2c(O)c(O)c3oc(=O)c4c(c(O)c(O)c5oc(=O)c2c3c54)-c2c1cc(O)c(O)c2O (stereo not drawn)	none (no result: ROMK mod, Pf gamet viab)
O=C(NNC(=S)NCc1ccco1)c1ccc(S(=O)(=O)N2CCOCC2)cc1	none
O=C(/C=C/c1ccccc1)Nc1cccc(S(=O)(=O)Nc2ccccc2F)c1	none
CCOc1ccc2nc(/N=C/c3c(C)[nH]n(-c4ccc(C)cc4)c3=O)sc2c1	none
Cc1cccc(NS(=O)(=O)c2cc(OCC(N)=O)c(C)cc2Cl)c1	none (no result: Pf gamet viab)
COc1ccc(Nc2nc(-c3c(C)nc4ncccn34)cs2)cc1	ROMK mod 3.1
Cc1sc(NC(=S)NC(=O)c2ccco2)c(C#N)c1C	none
COc1ccc(C(=O)NC(=S)NNC(=O)c2cccc(C)c2)cc1	none (no result: ROMK mod, Biofilm kill mix)
CCN1N=C(C)C=C(c2ccccc2)n2c1nc1ccccc12	none
CC(C)N1CC=C2C(C#N)=C(N)C(C#N)(C#N)C(c3ccccc3)C2C1 (stereo not drawn)	ROMK mod -4.22 (no result: Pf gamet viab, Biofilm kill mix)
Fc1ccc(-c2n[nH]c(=S)n2CC2CCCO2)cc1 (stereo not drawn)	ROMK mod 2.45 (no result: Pf gamet viab, Biofilm kill mix)
CCCc1nc2ccccc2n1Cc1ccccc1OC	none (no result: ROMK mod)
N#Cc1nc(Cc2cccc3ccccc23)oc1NCCN1CCCCC1	ROMK mod -5.6 (no result: Biofilm kill mix)
COc1cc2c(cc1OC)CN(C(=S)Nc1ccccc1Cl)CC2	none
COc1ccc(-c2[nH]ncc2-c2csc(C)n2)c(O)c1	Pf gamet viab 39 (no result: ROMK mod)
O=C1OC(c2ccc3c(c2)OCO3)N(C(=O)c2ccc(Cl)c(Cl)c2)c2ccccc21 (stereo not drawn)	ROMK mod 0.53 (no result: Biofilm kill mix)
Cc1ccc(Cl)cc1N1CCN(C(=O)CN2C(=O)c3cccc4cccc2c34)CC1	ROMK mod -2.8 (no result: Pf gamet viab, Biofilm kill mix)
O=C(NCc1ccco1)C(c1cccs1)N(C(=O)C1COc2ccccc2O1)c1cccc(O)c1 (stereo not drawn)	ROMK mod -7.2 (no result: Biofilm kill mix)
O=C(COC(=O)Cc1ccc(F)cc1)NCc1ccco1	Pf gamet viab 49
CCN1CC=C2C(C#N)=C(N)C(C#N)(C#N)C(c3cc(Cl)ccc3Cl)C2C1 (stereo not drawn)	ROMK mod -4.81 (no result: Pf gamet viab, Biofilm kill mix)
O=C(NCCn1ccc2ccccc21)c1cccc([N+](=O)[O-])c1	none
NC(=O)c1ccc(NC(=O)c2cnc3ccccc3n2)cc1	none (no result: ROMK mod)
O=[N+]([O-])c1sccc1CS(=O)(=O)c1ccccc1	none
Cc1cc(SCC(=O)NCCC2=CCCCC2)nc2ccccc12	none
Cc1ccc(NC(=O)CSc2nnc(-c3cccs3)o2)cc1S(=O)(=O)N(C)C	none (no result: Pf gamet viab)
CCC(C)Nc1nc2c(c(=O)n(C)c(=O)n2C)n1C (stereo not drawn)	none (no result: ROMK mod)
CC1CC(C)CN(S(=O)(=O)c2ccc(NC(=S)NC(=O)c3ccccc3)cc2)C1 (stereo not drawn)	none
COc1cc(NC(=O)c2cccc(Br)c2)nc(OC)n1	none (no result: ROMK mod)
O=C(N[C@@H]1C[C@H]2CC[C@@H]1C2)c1ccco1	none (no result: ROMK mod, Biofilm kill mix)
Fc1ccc(-c2onc3ccc(C4OCCO4)cc23)cc1	none
Cc1cc(C)nc(N2CCC(C(=O)NNC(=O)c3ccc(Cl)cc3)CC2)n1	none (no result: ROMK mod)
CC(=O)C(C(C)=O)c1c(Cl)c(O)c(O)c2c(C(=O)c3ccccc3)coc12	ROMK mod -3.4 (no result: Pf gamet viab, Biofilm kill mix)
Cc1ccc(CNC(=O)CSc2c3c(nc4ccc(Cl)cc24)CCCC3)o1	ROMK mod -2.5 (no result: Pf gamet viab, Biofilm kill mix)
Oc1ccc(Nc2nc(N3CCCC3)c3ccccc3n2)cc1	ROMK mod -4.8 (no result: Pf gamet viab, Biofilm kill mix)
Cc1ccc(C)c(NC(=O)CN(C)C(=O)/C=C/c2ccco2)c1	none (no result: ROMK mod, Pf gamet viab)
O=C(c1cnc(Cl)c(Cl)c1)N1CCC(Cc2ccccc2)CC1	none (no result: Pf gamet viab)
O=C(CN1C(=O)CCC1=O)Nc1nc(-c2ccc(Cl)s2)cs1	none
O=C(NC(NC(=S)Nc1cccc(Cl)c1)C(Cl)(Cl)Cl)OCc1ccccc1 (stereo not drawn)	none (no result: Pf gamet viab, Biofilm kill mix)
Cc1cc(C)c(OCCNC(=O)c2ccccc2Sc2ccccc2C#N)c(C)c1	none (no result: ROMK mod)
Cc1ccc(S(=O)(=O)N(c2ccccc2)C2CCS(=O)(=O)C2)cc1 (stereo not drawn)	none (no result: Biofilm kill mix)
Cc1c(Cl)cccc1NC(=O)C(=O)NNC(=O)c1ccccc1F	ROMK mod 10
CCN(CC)CCSc1nnc2c3cc(C)ccc3n(Cc3ccccc3)c2n1	none
CCOC(=O)[C@H]1[C@H]2COc3ccc(Br)cc3[C@@H]2N2C(=O)CN(CC3CCCO3)C(=O)[C@@]12C (stereo partly drawn)	none (no result: ROMK mod, Biofilm kill mix)
CCn1ncc(Br)c1C(=O)N(C)C12CC3CC(CC(C3)C1)C2	ROMK mod -4.5 (no result: Pf gamet viab, Biofilm kill mix)
